Source: PubChem BioAssay (several laboratories)
The list is not random: actives were taken first. Their share in the collection is about 3%.
KCC2 mod – modulators of human KCC2 chloride dependent transport | Q9H2X9 | KCC2 cells, thallium flux FluoZin-2 fluorescence | B-score of Tl+ flux slope (higher = more flux/activation; lower = inhibition) at 10 µM | 190,000 compounds, 2.2% hits;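 active means thallium flux slope and its plate-corrected score both differing from the plate sample mean at a set confidence after two filtering rounds, in either direction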;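 further: slope of fluorescence scaled to starting intensity during 10 to 20 s after thallium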
PKD1 inh – PKD1 (human) kinase inhibition; Q15139; PKD1 kinase fluorescence polarization assay; inhibition, % (test concentration not listed); 200,000 compounds, 0.056% hits; in the data active means inhibition above about 50%
Target sequence (Q15139 whole entry, looked up): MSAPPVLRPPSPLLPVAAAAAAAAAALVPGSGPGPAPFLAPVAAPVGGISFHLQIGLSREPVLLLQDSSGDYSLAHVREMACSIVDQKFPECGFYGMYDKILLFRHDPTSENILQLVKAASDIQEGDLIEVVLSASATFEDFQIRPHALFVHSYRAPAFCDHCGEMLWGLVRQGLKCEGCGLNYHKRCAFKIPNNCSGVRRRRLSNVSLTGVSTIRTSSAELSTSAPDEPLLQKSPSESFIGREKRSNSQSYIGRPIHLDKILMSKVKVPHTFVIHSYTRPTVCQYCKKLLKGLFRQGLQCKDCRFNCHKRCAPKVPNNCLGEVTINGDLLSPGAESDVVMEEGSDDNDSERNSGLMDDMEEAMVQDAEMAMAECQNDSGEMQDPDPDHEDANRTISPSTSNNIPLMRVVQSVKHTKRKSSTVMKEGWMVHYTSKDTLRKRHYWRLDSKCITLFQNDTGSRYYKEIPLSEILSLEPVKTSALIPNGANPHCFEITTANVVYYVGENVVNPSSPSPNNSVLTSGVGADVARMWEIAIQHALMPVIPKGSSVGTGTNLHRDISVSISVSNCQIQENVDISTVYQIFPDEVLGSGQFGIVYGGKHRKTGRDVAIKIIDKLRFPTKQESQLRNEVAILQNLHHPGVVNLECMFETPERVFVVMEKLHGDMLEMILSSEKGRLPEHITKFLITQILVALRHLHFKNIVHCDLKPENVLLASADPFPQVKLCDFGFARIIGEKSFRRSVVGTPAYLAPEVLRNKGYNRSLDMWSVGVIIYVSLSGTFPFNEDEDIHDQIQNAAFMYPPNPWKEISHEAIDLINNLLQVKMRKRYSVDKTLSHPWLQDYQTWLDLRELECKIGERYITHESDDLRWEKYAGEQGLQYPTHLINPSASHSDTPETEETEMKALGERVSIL
ROMK mod – modulators of human ROMK potassium channel; P48048; AID 1918; Tet-inducible ROMK, thallium flux fluorescence; actives lie on both sides; B-score at 10 µM; 130,000 compounds, 2% hits;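 active means signal ratio slope over the read window, or its plate-corrected B-score, at least 3 SD from the plate mean, either direction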;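 further: B-score of the F/F0 ratio slope over 7 to 12 s after thallium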
Rad51 HR inh – blocks human Rad51 in homologous recombination; Q06609; hRad51 DNA strand exchange, fluorescence dequenching; inhibition, % at 10 µM; 200,000 compounds, 0.085% hits;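 active means inhibition above 40% at the single screening dose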;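 further: 0% = DMSO control wells and 100% = blanks with heterologous ssDNA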
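Material: hRad51 filaments on single-stranded DNA; Reagent: Donor/quencher-labelled 47-bp dsDNA substrate; Compound: 10 µM final, single point; Schedule: 37 °C 15-min filament assembly, 30-min compound preincubation, 15-min exchange; Technique: FRET fluorescence, excitation 485 nm, emission 520 nm; Benchmarks: control wells and blank wells on each plate.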
KCC2 sec1 – KCC2 (human) modulation, secondary assay | AID 1713 | 3,700 compounds, 15% hits | shares compounds with KCC2 mod | normalised thallium flux (F/F0 slope) at 10 µM | HEK293-KCC2, thallium flux, FluoZin2 fluorescence; hits give high values;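 active means thallium flux slope above the same plate's solvent-only control mean plus 3 SD; inconclusive means the two replicate wells disagree; inactive means no significant difference from solvent-only control wells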
KCC2 bumet counter – thallium flux persisting under bumetanide in KCC2 cells, counter-screen secondary assay; shares compounds with KCC2 mod; HEK293-KCC2 + bumetanide/ouabain, thallium flux FluoZin2; hits give high values; normalized thallium flux at 10 µM; 3,700 compounds, 49% hits;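 active means thallium entry rate above the same plate's blocked-transporter control wells by more than 3 SD; inconclusive means the two repeat wells disagree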;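 further: raw slope of fluorescence over initial fluorescence between 10 and 20 s after thallium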
KCC2 secondary2 – confirmation of human KCC2 transport modulators. shares compounds with KCC2 mod. HEK293-KCC2, thallium flux FluoZin2 fluorescence; actives lie on both sides; F/F0 rise rate, 10–20 s post-thallium. normalized thallium flux at 10 µM. 3,700 compounds, 23% hits. AID 1715;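 active means thallium flux slope more than 3 SD above or below the plate's solvent-only control mean, mostly below; inconclusive means the two repeat wells disagreed; inactive means no significant shift from solvent-only controls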;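 further: raw slope with 0.1% DMSO as baseline and bumetanide as block control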
HEK293 Tl flux – parental HEK flux effect, counter-screen | HEK293 parental cells, thallium flux FluoZin2, ouabain; baseline-ratio fluorescence slope, 10–20 s after thallium | AID 1716 | shares compounds with KCC2 mod | thallium flux rate (normalised fluorescence) at 10 µM | 3,700 compounds, 46% hits;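 active means thallium flux rate significantly above the same plate's solvent-only control wells, beyond their mean plus 3 SD; inconclusive means the two replicate wells gave conflicting results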
KCC2 ouabain – modulates human KCC2 on retest with ouabain; HEK293-KCC2, thallium flux FluoZin2 fluorescence; bidirectional: low = inhibitor, high = activator; shares compounds with KCC2 mod; raw Tl+ flux slope (below DMSO = inhibition, above = activation) at 10 µM; 3,700 compounds, 48% hits; AID 1717;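 active means thallium flux slope beyond 3 SD from same-plate DMSO control mean in most replicates, usually higher, sometimes lower; inconclusive means repeat tests gave conflicting results; inactive means no significant difference from controls in most replicates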;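 further: slope of initial-normalized fluorescence between seconds 10 and 20 after thallium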
HEK counter2 – parental HEK flux effect, counter-screen 2; shares compounds with KCC2 mod; HEK293 parental, thallium flux FluoZin-2 fluorescence slope; thallium flux slope at 10 µM; 3,700 compounds, 33% hits;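 active means thallium flux slope above the same plate's solvent-control mean plus 3 SD in both duplicate wells; inconclusive means duplicate wells that disagreed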;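 further: run without ouabain in cells lacking the KCC2 cotransporter; slope of fluorescence scaled to its starting value between 10 and 20 s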
Starred values were filed as active, the others as inactive; u = inconclusive; x = no result shown.

SMILES	KCC2 mod	PKD1 inh	ROMK mod	Rad51 HR inh	KCC2 sec1	KCC2 bumet counter	KCC2 secondary2	HEK293 Tl flux	KCC2 ouabain	HEK counter2
O=C(Nc1cc(S(=O)(=O)N2CCCCC2)ccc1N1CCOCC1)c1cc(=O)[nH]c2ccccc12	1.2	x	x	18	x	x	x	x	x	x
O=C(CNC(=O)c1ccc(Br)o1)OCC(=O)c1cccc([N+](=O)[O-])c1	-0.005	2	0.71	-14	x	x	x	x	x	x
CCN(CC)C(=O)CCSc1nnc(-c2ccncc2)o1	0.13	-17	0.84	3	x	x	x	x	x	x
O=C(Oc1ccc2ccccc2c1Cl)N1CCCC1	x	-13	x	2	0.0062	0.0053	0.029	0.0063	0.015*	0.0094
CCC1=NN2C(=N)/C(=C\c3cccn3-c3ccc(Br)cc3)C(=O)N=C2S1	11*	5	1.1	0	0.0075	0.022*	0.033	0.019*	0.025*	0.014*
O=C(Cn1nc(-c2ccc(Cl)cc2)ccc1=O)N1CCN(c2ccccc2)CC1	x	1	-0.061	x	0.0077	0.0065	0.033	0.0074	u	0.01
O=C(O)CCNC(=O)c1ccc(NC(=O)Cc2ccc(Cl)cc2)cc1	-0.16	-10	-0.11	-5	x	x	x	x	x	x
O=C(OC(C(=O)Nc1cccc(C(F)(F)F)c1)c1ccccc1)C1CCCCC1 (stereo not drawn)	0.51	-1	-0.27	-6	x	x	x	x	x	x
O=C(NC(=S)Nc1ccccc1)c1cncc(C#Cc2ccccc2)c1	24*	x	0.012	-9	u	0.023*	0.029	0.01*	0.039*	u
CC(C)(C)c1cc(C(=O)NNC(=O)c2ccc(C(F)(F)F)cc2)no1	64*	x	x	-1	0.028*	0.083*	u	0.041*	0.045*	0.022*
COc1ccccc1CN(Cc1nc2ccccc2c(=O)[nH]1)S(=O)(=O)c1ccc(C)cc1	x	-2	-0.43	-7	0.0094	0.0059	0.03	0.0071	0.019	0.01
Cc1nc2cc(C(=O)N3c4ccccc4CC3C)ccc2s1 (stereo not drawn)	x	-6	x	4	u	0.0058	0.029	0.0066	0.02*	u
O=C(/C=C/c1ccc(O)cc1)c1ccccc1	-0.089	x	x	x	x	x	x	x	x	x
O=C(COc1ccc(Cl)cc1)NNC(=O)c1ccccn1	4.4*	-6	x	x	0.01	0.019*	0.034	0.011*	0.025	u
CCn1nnc(NC(=S)NC(=O)c2ccc(-c3cccc(Cl)c3)o2)n1	67*	x	x	x	u	0.085*	0.065*	0.057*	0.066*	0.054*
O=C(NCc1ccccc1)c1nc2c(nnn2Cc2cccc(Cl)c2)c(=O)[nH]1	-5.1*	-3	x	-5	0.006	0.0055	0.024*	0.0063*	0.013*	u
Cn1c(N)c(C(=O)Nc2c(Cl)cccc2Cl)sc1=S	-0.71	x	x	13	x	x	x	x	x	x
COc1ccc(OC)c2sc(NNC(=O)COc3ccccc3)nc12	3.4*	-4	0.2	-5	0.0074	0.012*	0.031	0.011*	u	0.013*
CCOCCCNC(=O)c1ccc(-n2c(=S)[nH]c3ccccc3c2=O)cc1	10*	4	-0.85	8	u	0.015*	0.031	0.0093*	u	0.01*
O=C(CN(c1ccc2c(c1)OCCO2)S(=O)(=O)c1ccccc1)N1CCN(Cc2ccccc2)CC1	-4.1*	-8	-1.2	x	0.0061	u	0.023*	0.0072	u	0.01
C=C(C)CNC(=S)N/N=C/c1c(F)cccc1F	16*	0	0.17	-1	0.02*	0.048*	u	0.023*	0.03*	0.025*
N#CCCN(Cc1cccnc1)C(=S)NC1CC2C=CC1C2 (stereo not drawn)	x	x	x	4	x	x	x	x	x	x
CC/C(=N\N=C1\SC(C)C(=O)N1Cc1ccco1)c1ccccc1 (stereo not drawn)	-0.24	-9	x	6	x	x	x	x	x	x
CC(C)n1nc(C(=O)OCn2nnc3ccccc3c2=O)c2ccccc2c1=O	-1.6	-10	x	0	x	x	x	x	x	x
CC(C)NC(=O)C1CCCN(c2nnc(-n3cccc3)s2)C1 (stereo not drawn)	0.32	-4	x	4	x	x	x	x	x	x
SMILES	KCC2 mod	PKD1 inh	ROMK mod	Rad51 HR inh	KCC2 sec1	KCC2 bumet counter	KCC2 secondary2	HEK293 Tl flux	KCC2 ouabain	HEK counter2
Cc1ccc(O)c(C(=O)CC(=O)c2cccc(F)c2)c1	51*	-12	x	10	0.0059	0.05*	0.059*	0.058*	0.055*	0.053*
O=[N+]([O-])c1cc(C(F)(F)F)cc([N+](=O)[O-])c1NCCNC(=S)Nc1cccc(F)c1	-0.78	x	x	14	x	x	x	x	x	x
Cc1ccc(Nc2nnc(SCC(=O)Nc3cccc(S(=O)(=O)NC4=NCCCCC4)c3)s2)cc1	-3.6	-15	x	11	x	x	x	x	x	x
Cc1nc(NC(=S)NC(=O)c2ccccc2)sc1C	46*	x	x	12	0.015*	0.06*	0.034	0.028*	0.037*	0.013*
COc1cccc(/C=N/NC(=O)CC2C(=O)NN=C2C)c1OC (stereo not drawn)	1.5	4	x	5	x	x	x	x	x	x
COc1ccc(-c2c(C#N)sc(C(N)=O)c2-c2ccc(OC)cc2)cc1	-2.6	x	x	30	x	x	x	x	x	x
c1ccc2c(CCNc3ncnc4nc[nH]c34)cccc2c1	-3.2*	0	-1.6	-3	0.0085	0.0041	0.035	0.0076	0.017*	0.011
N#C/C(=C\c1ccc(-c2ccccc2[N+](=O)[O-])o1)C(=O)Nc1nc(-c2cccs2)cs1	7.7*	-5	x	-4	0.018	0.027*	0.032	0.017*	0.022*	0.016*
CN(C)C(=O)COc1ncnc2scc(-c3ccc(F)cc3)c12	0.32	-4	-0.32	-21	x	x	x	x	x	x
Cc1scc(-c2n[nH]c(=S)n2Cc2ccccc2)c1C	5.7	-7	x	14	x	x	x	x	x	x
Cc1cc(SC(C)C(=O)NCC(=O)Nc2ccc(F)c(F)c2F)nc2ccccc12 (stereo not drawn)	1.3	0	x	2	x	x	x	x	x	x
O=S(=O)(c1ccc(Cl)cc1)N(CCCN1CCOCC1)Cc1cccs1	x	-1	-0.4	17	0.017	0.0042	0.029	u	0.015	0.0099
O=C(NC(=S)NC1CCCC1)c1ccccc1Br	8.8*	-6	-0.17	9	0.013*	0.055*	0.037	0.022*	u	0.015*
COC(=O)c1ccc2c(=O)n(-c3ccc(OC)cc3)c(=S)[nH]c2c1	8.2*	-3	0.27	x	0.01	0.02*	0.03	0.012*	u	0.0098
CCOC(=O)c1sc2nc(C)[nH]c(=S)c2c1C	200*	0	x	17	0.054*	0.15*	0.052*	0.11*	0.12*	0.05*
CC(C)CCN1CCN(CCCn2cccn2)CC1CCO (stereo not drawn)	x	-9	0.0073	13	x	x	x	x	x	x
Fc1ccc(CNC(=S)Nc2ccccc2Cl)cc1	0.91	9	0.53	5	x	x	x	x	x	x
